Active and inactive are the calls of the source. The calls are words filed in the database; no cut-off is given here.
Tests used:
[1] = target: T1, CYP3A4 (Homo sapiens, UniProt P08684); experiment: Time dependent inhibition of CYP3A4 in human liver microsomes using testosterone as substrate at 10 uM preincubated for 30 mins by LC-MS-MS analysis relative to control; assay type: ADME, Microsome; settings: probe testosterone, read-out: TDI
Outline: (§1)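 CYP3A4 metabolism of testosterone was measured after 0 or 30 min preincubation of enzyme with test article at the indicated concentration. Activity lost via preincubation, relative to the zero-minute control with the same inhibitor, was the end point. 6β-OH testosterone was detected by LC-MS/MS with cortisone as internal standard.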

[2] = target: T1, CYP3A4; experiment: Inhibition of CYP3A4 in human liver microsomes using testosterone as substrate at 10 uM by LC-MS-MS analysis relative to control; assay type: ADME, Microsome; settings: probe testosterone
[3] = target: T2, Cytochrome P450 3A4 (Homo sapiens, UniProt P08684); experiment: Time dependent inhibition of CYP3A4 in human liver microsomes using testosterone as substrate by LC-MS-MS analysis relative to control; assay type: ADME, Microsome; outline: as §1
[4] = tested on: GTL 16; experiment: Antitumor activity against human GTL16 cells expressing c-MET xenografted in po dosed CD1 nu/nu mouse assessed as tumor growth inhibition administered bid for 21 days; assay type: functional, organism-based
Outline: (§2)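 Mice carrying GTL-16 tumours received the compound orally; tumour growth was compared with the vehicle-treated group by two-way repeated measures ANOVA.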

[5] = Antitumor activity against human GTL16 cells expressing c-MET xenografted in CD1 nu/nu mouse assessed as tumor growth inhibition at 10 mg/kg, po bid for 21 days relative to control; assay type: functional; settings: GTL 16, 504 h, read-out: TGI; outline: as §2
[6] = target: Vascular endothelial growth factor receptor 3 (Homo sapiens) (UniProt P35916); experiment: Inhibition of FLT4 (unknown origin) relative to control; settings: concentration not given here
Outline: (§3)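 Kinase selectivity was assessed at a 10 μM or 0.1 μM test concentration, as footnoted per entry.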

[7] = Plasma clearance in rat; assay type: ADME, organism-based
[8] = tested on: Mus musculus; experiment: In vivo inhibition of c-MET phosphorylation at tyrosine Y1349 in human GTL16 cells xenografted in mouse at 100 mg/kg, po after 1 hr by Western blotting analysis; assay type: functional, organism-based; parameters: dose 100 mg/kg
Outline: (§4)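 Mice carrying GTL-16 xenografts received a single oral dose of 10, 30, 100 or 400 mg/kg and were euthanized 1 h after dosing. Phospho-c-Met (Y1349) and total c-Met in the tumours were measured by quantitative Western blotting. Plasma total drug was also measured, and in vivo IC50 was deduced from the relationship between plasma level and tumour pY1349.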

[9] = target: Hepatocyte growth factor receptor (Homo sapiens) (UniProt P08581); settings: 1 uM
[10] = Oral bioavailability in rat; assay type: ADME, organism-based; settings: in vivo
[11] = target: T3, Tyrosine-protein kinase Mer (Homo sapiens) (UniProt Q12866); experiment: Inhibition of MER (unknown origin) relative to control; settings: concentration not given here; outline: as §3
T3 sequence (whole entry): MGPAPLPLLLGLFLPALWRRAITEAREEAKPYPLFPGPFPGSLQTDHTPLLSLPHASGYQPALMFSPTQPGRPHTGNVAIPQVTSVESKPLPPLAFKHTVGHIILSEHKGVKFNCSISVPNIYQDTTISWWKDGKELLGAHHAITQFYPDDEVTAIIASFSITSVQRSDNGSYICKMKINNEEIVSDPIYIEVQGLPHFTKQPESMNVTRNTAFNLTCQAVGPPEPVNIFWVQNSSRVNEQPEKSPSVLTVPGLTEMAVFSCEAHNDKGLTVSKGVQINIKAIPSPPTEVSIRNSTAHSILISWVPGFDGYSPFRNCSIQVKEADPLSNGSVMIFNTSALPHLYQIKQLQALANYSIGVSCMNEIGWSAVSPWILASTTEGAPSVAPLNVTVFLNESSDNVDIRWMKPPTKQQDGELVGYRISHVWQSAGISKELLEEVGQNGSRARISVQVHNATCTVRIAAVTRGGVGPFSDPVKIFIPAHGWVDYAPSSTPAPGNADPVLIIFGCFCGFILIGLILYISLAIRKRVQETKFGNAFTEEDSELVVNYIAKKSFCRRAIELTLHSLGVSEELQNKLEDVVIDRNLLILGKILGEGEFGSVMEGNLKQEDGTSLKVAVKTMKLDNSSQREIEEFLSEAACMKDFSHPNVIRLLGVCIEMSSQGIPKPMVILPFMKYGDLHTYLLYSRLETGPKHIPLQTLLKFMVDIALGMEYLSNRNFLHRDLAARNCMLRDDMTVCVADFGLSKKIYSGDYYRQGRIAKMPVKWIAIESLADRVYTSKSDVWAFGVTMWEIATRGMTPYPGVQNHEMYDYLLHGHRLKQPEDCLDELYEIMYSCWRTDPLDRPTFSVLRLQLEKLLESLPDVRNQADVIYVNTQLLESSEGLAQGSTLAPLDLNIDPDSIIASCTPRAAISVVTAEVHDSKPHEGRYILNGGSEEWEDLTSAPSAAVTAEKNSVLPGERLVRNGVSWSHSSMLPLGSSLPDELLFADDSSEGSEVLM

[12] = tested on: Mus musculus; experiment: In vivo inhibition of c-MET phosphorylation at tyrosine Y1349 in human GTL16 cells xenografted in po dosed mouse after 1 hr by Western blotting analysis; assay type: functional, organism-based; settings: GTL 16, 1 h; outline: as §4
[13] = tested on: Mus musculus; experiment: In vivo inhibition of c-MET phosphorylation at tyrosine Y1349 in human GTL16 cells xenografted in po dosed mouse after 8 hrs by Western blotting analysis; assay type: functional, organism-based; settings: GTL 16, 8 h
[14] = Oral bioavailability in dog; assay type: ADME, organism-based, Canis lupus familiaris; settings: in vivo
[15] = Plasma clearance in dog; assay type: ADME, organism-based, Canis lupus familiaris
[16] = Volume of distribution at steady state in dog; assay type: ADME, organism-based, Canis lupus familiaris; settings: in vivo, read-out: Vdss
[17] = Antitumor activity against human GTL16 cells expressing c-MET xenografted in CD1 nu/nu mouse assessed as tumor growth inhibition at 30 mg/kg, po bid for 21 days relative to control; assay type: functional; settings: GTL 16, 504 h, read-out: TGI; outline: as §2
[18] = Half life in dog; assay type: ADME, organism-based, Canis lupus familiaris; settings: in vivo
[19] = Half life in rat; assay type: ADME, organism-based; settings: in vivo
[20] = tested on: Mus musculus; experiment: Toxicity in CD1 nu/nu mouse xenografted with human GLT16 cells assessed as change in body weight relative to control; assay type: organism-based; settings: in vivo
[21] = target: T4, Macrophage-stimulating protein receptor (Homo sapiens, UniProt Q04912); experiment: Inhibition of RON (unknown origin) by TR-FRET assay
[22] = target: Cytochrome P450 2D6 (Homo sapiens, UniProt P10635); experiment: Inhibition of CYP2D6 (unknown origin); assay type: ADME
[23] = target: Cytochrome P450 2C9 (Homo sapiens, UniProt P11712); experiment: Inhibition of CYP2C9 (unknown origin); assay type: ADME
[24] = Antitumor activity against human GTL16 cells expressing c-MET xenografted in CD1 nu/nu mouse assessed as tumor growth inhibition at 100 mg/kg, po bid for 21 days relative to control; assay type: functional; settings: GTL 16, 504 h, read-out: TGI; outline: as §2
[25] = target: T2, Cytochrome P450 3A4; experiment: Time dependent inhibition of CYP3A4 in human liver microsomes using testosterone as substrate up to 100 uM by LC-MS-MS analysis; assay type: ADME, Microsome
Outline: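 For inactivation kinetics, CYP3A4 testosterone 6β-hydroxylation was quantified by LC-MS/MS as the area ratio of 6β-OH testosterone to the cortisone internal standard. Ki and kinact were obtained by nonlinear regression.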

[26] = target: T4, Macrophage-stimulating protein receptor; settings: 1 uM
[27] = Volume of distribution at steady state in rat; assay type: ADME, organism-based; settings: in vivo, read-out: Vdss
[28] = target: Tyrosine-protein kinase Fes/Fps (Homo sapiens) (UniProt P07332); experiment: Inhibition of FES (unknown origin) relative to control; settings: concentration not given here; outline: as §3
[29] = target: Fibroblast growth factor receptor 3 (Homo sapiens) (UniProt P22607); experiment: Inhibition of FGFR3 (unknown origin) relative to control; settings: concentration not given here; outline: as §3
[30] = tested on: GTL 16; experiment: Antitumor activity against human GTL16 cells expressing c-MET xenografted in CD1 nu/nu mouse assessed as tumor growth inhibition at 100 mg/kg, po qd for 21 days; assay type: functional, organism-based; parameters: dose 100 mg/kg
[31] = Antitumor activity against human GTL16 cells expressing c-MET xenografted in CD1 nu/nu mouse assessed as tumor growth inhibition at 3 mg/kg, po bid for 21 days relative to control; assay type: functional; settings: GTL 16, 504 h, read-out: TGI; outline: as §2
[32] = target: Voltage-gated inwardly rectifying potassium channel KCNH2 (Homo sapiens, UniProt Q12809); experiment: Inhibition of human ERG

Cn1cc(-c2cnc3ccc4ccc(CS(=O)(=O)Nc5ccccc5)cc4c(=O)c3c2)cn1
inhibition at 30 min, 10 µM [1]: 50% | inhibition at 10 µM [2]: 28%

Cn1cc(-c2cnc3ccc4ccc(CS(=O)(=O)NCc5cnsc5)cc4c(=O)c3c2)cn1
inhibition at 30 min, 10 µM [1]: 13% | inhibition at 10 µM [2]: 67%

Cn1cc(-c2cnc3ccc4ccc(CS(=O)(=O)N[C@@H]5CCCC[C@@H]5N)cc4c(=O)c3c2)cn1
inhibition at 30 min, 10 µM [1]: 20% | inhibition at 10 µM [2]: 27%

Cn1cc(-c2cnc3ccc4ccc(CS(=O)(=O)NCc5ccccc5Cl)cc4c(=O)c3c2)cn1
inhibition at 30 min, 10 µM [1]: 0% | inhibition at 10 µM [2]: 17%

CN(C)S(=O)(=O)Cc1ccc2ccc3ncc(-c4cnn(C)c4)cc3c(=O)c2c1
inhibition at 30 min, 10 µM [1]: 6% | inhibition at 10 µM [2]: 0%

Cn1cc(-c2cnc3ccc4ccc(CS(=O)(=O)NCc5cccnn5)cc4c(=O)c3c2)cn1
inhibition at 30 min, 10 µM [1]: 14% | inhibition at 10 µM [2]: 23%

Cn1cc(-c2cnc3ccc4ccc(CC(=O)NCc5ccccn5)cc4c(=O)c3c2)cn1
TDI [3]: < 10%

Cn1cc(-c2cnc3ccc4ccc(CS(=O)(=O)NCc5ccc(F)cc5F)cc4c(=O)c3c2)cn1
inhibition at 30 min, 10 µM [1]: 17% | inhibition at 10 µM [2]: 42%

Cn1cc(-c2cnc3ccc4ccc(CS(=O)(=O)NCc5cccc[n+]5[O-])cc4c(=O)c3c2)cn1
inhibition at 30 min, 10 µM [1]: 0% | inhibition at 10 µM [2]: 24%

Cn1cc(-c2cnc3ccc4ccc(CS(=O)(=O)NCc5ccncc5)cc4c(=O)c3c2)cn1
inhibition at 10 µM [2]: 97%

Cn1cc(-c2cnc3ccc4ccc(CC(N)=O)cc4c(=O)c3c2)cn1
TDI [3]: < 10%

Cn1cc(-c2cnc3ccc4ccc(CS(=O)(=O)NCCc5ccccn5)cc4c(=O)c3c2)cn1
inhibition at 30 min, 10 µM [1]: 9% | inhibition at 10 µM [2]: 14%

Cn1cc(-c2cnc3ccc4ccc(CS(=O)(=O)N[C@@H]5CCCC[C@H]5N)cc4c(=O)c3c2)cn1
inhibition at 30 min, 10 µM [1]: 30% | inhibition at 10 µM [2]: 30%

CCCNS(=O)(=O)Cc1ccc2ccc3ncc(-c4cnn(C)c4)cc3c(=O)c2c1
inhibition at 30 min, 10 µM [1]: 15% | inhibition at 10 µM [2]: 21%

Cn1cc(-c2cnc3ccc4ccc(CS(=O)(=O)NCc5ccccn5)cc4c(=O)c3c2)cn1 [MK-8033]
TGI [4]: Dose-dependent effect | inhibition in vivo at 10 mg/kg [5]: 18% | inhibition [6]: 60% | clearance [7]: 20 mL/min/kg | inhibition [8]: Active | inhibition [9]: > 90% | bioavailability [10]: 35% | inhibition [11]: 60% | IC50 [12]: 1300 nM | IC50 [13]: 1700 nM | bioavailability [14]: 33% | clearance [15]: 3.1 mL/min/kg | Vd [16]: 0.7 L/kg | inhibition in vivo at 30 mg/kg [17]: 57% | half-life [18]: 186 min | inhibition at 30 min, 10 µM [1]: 16% | half-life [19]: 48 min | Activity [20]: Non-toxic | inhibition at 10 µM [2]: 31% | IC50 [21]: 7 nM | IC50 [22]: 46200 nM | IC50 [23]: 14700 nM | inhibition in vivo at 100 mg/kg [24]: 86% | TDI [25]: Not Active | inhibition [26]: > 90% | Vd [27]: 0.4 L/kg | inhibition [28]: 60% | inhibition [29]: 60% | TGI [30]: Active | inhibition in vivo at 3 mg/kg [31]: 22%

CN(C)S(=O)(=O)Nc1ccc2ccc3ncc(-c4cnn(C)c4)cc3c(=O)c2c1
clearance [7]: 40 mL/min/kg | bioavailability [10]: 24% | bioavailability [14]: 16% | inhibition (INH) [32]: Not Active | clearance [15]: 57 mL/min/kg | Vd [16]: 3.5 L/kg | half-life [18]: 48 min | inhibition at 30 min, 10 µM [1]: 30% | half-life [19]: 42 min | Vd [27]: 2.5 L/kg

Cn1cc(-c2cnc3ccc4ccc(CS(N)(=O)=O)cc4c(=O)c3c2)cn1
inhibition at 30 min, 10 µM [1]: 26% | inhibition at 10 µM [2]: 0%

Cn1cc(-c2cnc3ccc4ccc(CS(=O)(=O)NCC5CCCCN5)cc4c(=O)c3c2)cn1 (configuration not stated)
inhibition at 30 min, 10 µM [1]: 1% | inhibition at 10 µM [2]: 29%

Cn1cc(-c2cnc3ccc4ccc(CS(=O)(=O)NCc5cccnc5)cc4c(=O)c3c2)cn1
inhibition at 30 min, 10 µM [1]: 0% | inhibition at 10 µM [2]: 30%

CNS(=O)(=O)Cc1ccc2ccc3ncc(-c4cnn(C)c4)cc3c(=O)c2c1
inhibition at 30 min, 10 µM [1]: 35% | inhibition at 10 µM [2]: 0%

Cc1nccc(CNS(=O)(=O)Cc2ccc3ccc4ncc(-c5cnn(C)c5)cc4c(=O)c3c2)n1
inhibition at 30 min, 10 µM [1]: 5% | inhibition at 10 µM [2]: 22%

Cn1cc(-c2cnc3ccc4ccc(CS(=O)(=O)NCC5COCCO5)cc4c(=O)c3c2)cn1 (configuration not stated)
inhibition at 30 min, 10 µM [1]: 35% | inhibition at 10 µM [2]: 0%

— ChEMBL document CHEMBL2321765 (J Med Chem, 2013)
